Experiment [1] concerns the target Potassium-transporting ATPase (Canis familiaris). The experiment is described as follows: In vitro inhibitory activity against H+/K+ ATPase prepared from canine fundic mucosa.
Experiment [2] relates to Canis familiaris. Put plainly: Inhibitory activity when administered […] in histamine-stimulated gastric fistula dog at 3 mg/kg, id; Lethal at 10 mg/kg, id. The format is functional, organism-based. The conditions noted are these: Canis lupus familiaris, Stomach. A digest of the protocol: (§1)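 Conscious gastric-fistula dogs fasted 18 h, given 3 mg/kg after a 30-min basal period. Histamine infused at 15 μg/kg per h, with gastric juice collected every 30 min for 4 h. Total acidity found by titration with 0.1 N NaOH to pH 7.0.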

Experiment [3] relates to Canis familiaris. The experiment is described as follows: Inhibitory activity when administered intravenously in histamine-stimulated gastric fistula dog at 3 mg/kg, id. It counts as functional. The conditions noted are these: Canis lupus familiaris, Stomach, in the assay text read “in” for “when administered intravenously in”. A digest of the protocol:
as §1

From ChEMBL document CHEMBL1124135, “Substituted 2-[(2-benzimidazolylsulfinyl)methyl]anilines as potential inhibitors of H+/K+ ATPase” (J Med Chem, 1988) come the findings set out here.

SMILES strings stand for the structures.

Usually IC50 stands for the concentration that inhibits the measured activity by half. Higher therefore signals a need for much substance. Take `Cc1cc(C)c(N)c(C[S+]([O-])c2nc3ccccc3[nH]2)c1` (stereo not given): the IC50 in experiment [1] was determined as 0.8 µM. The inhibition entry in the experiment on Canis familiaris [2] is reported as “Lethal at 10mg/kg,id”.

As to `Cc1ccc(C)c(C[S+]([O-])c2nc3ccccc3[nH]2)c1N` (stereo not given), the IC50 in experiment [1] came out at 0.8 µM.

As to `CCOC(=O)c1ccc(N)c(C[S+]([O-])c2nc3ccc(OC)cc3[nH]2)c1` (stereo not given), in experiment [1], the IC50 was over 100 µM.

Broadly, the inhibition in vivo is how much of the control response was suppressed. Lower therefore signals a response near the control. In the case of `COc1cccc(C[S+]([O-])c2nc3ccccc3[nH]2)c1N` (stereo not given), the IC50 in experiment [1] stood at 9.3 µM. The molecule also returned an inhibition in vivo at 3 mg/kg in the experiment with Canis familiaris [3] of 68%.

In turn, `Cc1cccc(C[S+]([O-])c2nc3ccccc3[nH]2)c1N` (stereo not given) came in with an IC50 in experiment [1] of 3.2 µM. The molecule further gave an inhibition in vivo at 3 mg/kg with Canis familiaris [3] of 44%.

`CNc1ccccc1C[S+]([O-])c1nc2ccccc2[nH]1` (stereo not given) displayed an IC50 in experiment [1] of 0.6 µM. Further, testing at 3 mg/kg in the experiment with Canis familiaris [3] gave an inhibition in vivo of 21%.

Regarding `COc1ccc2[nH]c([S+]([O-])Cc3c(N)cc(C)c(OC)c3C)nc2c1` (stereo not given), the IC50 in experiment [1] came out at 2.1 µM. The molecule also had an inhibition in vivo at 3 mg/kg in the experiment on Canis familiaris [3] of 31%.

`COC(=O)c1cccc(C[S+]([O-])c2nc3ccccc3[nH]2)c1N` (stereo not given) gave an IC50 in experiment [1] of over 100 µM. Also, in the experiment on Canis familiaris [3], at 3 mg/kg the inhibition in vivo was 28%.

As to `COc1cccc(C[S+]([O-])c2nc3cc(C(F)(F)F)ccc3[nH]2)c1N` (stereo not given), the IC50 in experiment [1] was found to be 8.5 µM.

The molecule `CCc1ccc(N)c(C[S+]([O-])c2nc3ccccc3[nH]2)c1` (stereo not given) gave an IC50 in experiment [1] of 2 µM. Moreover, testing at 3 mg/kg in the experiment with Canis familiaris [3] gave an inhibition in vivo of 62%.

Turning to `COc1ccc(N)c(C[S+]([O-])c2nc3ccccc3[nH]2)c1` (stereo not given), in experiment [1], the IC50 was 1.6 µM.

In experiment [1], `CCOC(=O)c1ccc(N)c(C[S+]([O-])c2nc3ccccc3[nH]2)c1` (stereo not given) returned an IC50 of over 100 µM. This molecule also gave an inhibition in vivo at 3 mg/kg in the experiment with Canis familiaris [3] of 7%.

For `CCOc1ccc2[nH]c([S+]([O-])Cc3cc(C)ccc3N)nc2c1` (stereo not given), the IC50 in experiment [1] was 5.3 µM.

For `Nc1ccccc1C[S+]([O-])c1nc2cc(Cl)ccc2[nH]1` (stereo not given), in experiment [1], the midpoint of inhibition, the IC50, lay at 12 µM.

Regarding `CCOc1ccc2[nH]c([S+]([O-])Cc3ccccc3N)nc2c1` (stereo not given), 24 µM corresponded to half-maximal inhibition in experiment [1] (IC50).

On to `Nc1ccccc1C[S+]([O-])c1nc2ccccc2[nH]1` (stereo not given), for which the IC50 in experiment [1] worked out at 4.3 µM. In the experiment with Canis familiaris [3], this molecule had an inhibition in vivo at 3 mg/kg of 53%.

As to `CCCCc1ccc(N)c(C[S+]([O-])c2nc3ccccc3[nH]2)c1` (stereo not given), the IC50 in experiment [1] is 2.6 µM. This molecule came in with an inhibition in vivo at 3 mg/kg in the experiment on Canis familiaris [3] of 19%.

`Cc1c(Cl)ccc(C[S+]([O-])c2nc3ccccc3[nH]2)c1N` (stereo not given) came in with an IC50 in experiment [1] of 6.4 µM.

On to `Cc1cccc2[nH]c([S+]([O-])Cc3ccccc3N)nc12` (stereo not given), for which inhibition in experiment [1] was half-maximal at 7.4 µM (IC50). This molecule showed an inhibition in vivo at 3 mg/kg in the experiment on Canis familiaris [3] of 60%.

In experiment [1], `CN(C)c1ccccc1C[S+]([O-])c1nc2ccccc2[nH]1` (stereo not given) registered an IC50 of 0.7 µM. This molecule showed an inhibition in vivo at 3 mg/kg in the experiment with Canis familiaris [3] of 14%.

The molecule `[O-][S+](Cc1ccccn1)c1nc2ccccc2[nH]1` (stereo not given) [TIMOPRAZOLE] registered an inhibition in vivo at 3 mg/kg in the experiment on Canis familiaris [3] of 68%.

Take `Cc1ccc2[nH]c([S+]([O-])Cc3ccccc3N)nc2c1` (stereo not given): it took 7.9 µM to reach half-maximal inhibition in experiment [1] (IC50).

In the case of `Nc1ccc(F)cc1C[S+]([O-])c1nc2ccccc2[nH]1` (stereo not given), half-maximal inhibition in experiment [1] (IC50) required 25 µM.

Consider `COc1ccc2[nH]c([S+]([O-])Cc3ccccc3N)nc2c1` (stereo not given), for which, in experiment [1], the IC50 was 11 µM. This molecule returned an inhibition in vivo at 3 mg/kg with Canis familiaris [3] of 78%.

As for `Nc1ccc(Cl)cc1C[S+]([O-])c1nc2ccccc2[nH]1` (stereo not given), the IC50 in experiment [1] is over 100 µM. Testing at 3 mg/kg in the experiment with Canis familiaris [3] gave an inhibition in vivo of 24%.

Molecule `COc1ccc2[nH]c([S+]([O-])Cc3ncc(C)c(OC)c3C)nc2c1` (stereo not given) [OMEPRAZOLE] showed an inhibition in vivo at 3 mg/kg in the experiment with Canis familiaris [3] of 97%.

`COc1c(C)cc(N)c(C[S+]([O-])c2nc3ccccc3[nH]2)c1C` (stereo not given): the IC50 in experiment [1] is 0.2 µM. In addition, the inhibition in vivo at 3 mg/kg in the experiment on Canis familiaris [3] worked out at 53%.

In experiment [1], `Cc1ccc2nc([S+]([O-])Cc3ccc(C)c(C)c3N)[nH]c2c1` (stereo not given) had an IC50 of 0.7 µM.

In experiment [1], `Cc1cccc(N)c1C[S+]([O-])c1nc2ccccc2[nH]1` (stereo not given) returned an IC50 of 0.7 µM. Moreover, the inhibition in vivo at 3 mg/kg with Canis familiaris [3] came out at 44%.

Molecule `Nc1ccc(C(F)(F)F)cc1C[S+]([O-])c1nc2ccccc2[nH]1` (stereo not given) displayed an IC50 in experiment [1] of over 100 µM. The molecule also returned an inhibition in vivo at 3 mg/kg with Canis familiaris [3] of 16%.

Take `COc1cc2nc([S+]([O-])Cc3ccccc3N)[nH]c2cc1OC` (stereo not given): it took 120 µM to reach half-maximal inhibition in experiment [1] (IC50).

In experiment [1], `CC(=O)Nc1ccccc1C[S+]([O-])c1nc2ccccc2[nH]1` (stereo not given) displayed an IC50 of over 100 µM. This molecule gave an inhibition in vivo at 3 mg/kg in the experiment with Canis familiaris [3] of 37%.

In experiment [1], `Cc1ccc(C)c(C[S+]([O-])c2nc3cc(C(F)(F)F)ccc3[nH]2)c1N` (stereo not given) came in with an IC50 of 1.5 µM.

In experiment [1], `COc1ccc2[nH]c([S+]([O-])Cc3cccc(C)c3N)nc2c1` (stereo not given) yielded an IC50 of 5.4 µM. 3 mg/kg produced 72% inhibition in vivo with Canis familiaris [3].

In experiment [1], `Cc1ccc(C[S+]([O-])c2nc3ccccc3[nH]2)c(N)c1C` (stereo not given) displayed an IC50 of 0.6 µM. The same molecule had an inhibition in vivo at 3 mg/kg in the experiment on Canis familiaris [3] of 79%.

In experiment [1], `Cc1cc(N)c(C[S+]([O-])c2nc3ccccc3[nH]2)c(C)c1C` (stereo not given) returned an IC50 of 10 µM.

Consider `COc1ccc2[nH]c([S+]([O-])Cc3cc(C)ccc3N)nc2c1` (stereo not given), for which the midpoint of inhibition in experiment [1], the IC50, lay at 4.2 µM. The molecule also gave an inhibition in vivo at 3 mg/kg in the experiment with Canis familiaris [3] of 80%.

Molecule `Cc1cc2nc([S+]([O-])Cc3ccccc3N)[nH]c2cc1C` (stereo not given) yielded a concentration for half-maximal inhibition (IC50) in experiment [1] of 13.5 µM. In addition, in the experiment on Canis familiaris [3], the inhibition in vivo at 3 mg/kg was 44%.

Turning to `Cc1ccc(N)c(C[S+]([O-])c2nc3ccccc3[nH]2)c1` (stereo not given), half-maximal inhibition in experiment [1] (IC50) required 2.1 µM. The molecule further gave an inhibition in vivo at 3 mg/kg with Canis familiaris [3] of 67%.

As for `Nc1cc(Cl)ccc1C[S+]([O-])c1nc2ccccc2[nH]1` (stereo not given), the IC50 in experiment [1] was determined as 24 µM. In addition, the inhibition in vivo at 3 mg/kg with Canis familiaris [3] was found to be 13%.

Regarding `COc1cc(Cl)c(C)c(C[S+]([O-])c2nc3ccccc3[nH]2)c1N` (stereo not given), the IC50 in experiment [1] is 2.7 µM.

Regarding `Nc1ccccc1C[S+]([O-])c1nc2cc(C(F)(F)F)ccc2[nH]1` (stereo not given), the midpoint of inhibition in experiment [1], the IC50, lay at 4.4 µM. This molecule also displayed an inhibition in vivo at 3 mg/kg with Canis familiaris [3] of 37%.

The molecule `CCc1cccc(C[S+]([O-])c2nc3ccccc3[nH]2)c1N` (stereo not given) returned an IC50 in experiment [1] of 3.9 µM. This molecule registered an inhibition in vivo at 3 mg/kg with Canis familiaris [3] of 21%.

In experiment [1], `Cc1cc(Cl)cc(C[S+]([O-])c2nc3ccccc3[nH]2)c1N` (stereo not given) had a 50% inhibitory concentration (IC50) of 60 µM.
